How the values were obtained:
Assay type in all cases: cell-based, mouse
HT22 cells [1] = experiment: TUNEL assay of glutamate-induced oxytosis; conditions: 2 mM glutamate alone for 18 h, normalized by nuclei count
HT22 cells [2] = experiment: Cell morphology by phase contrast microscopy; conditions: 50 μM peptide or 2 mM glutamate (positive control), 24 h
HT22 cells [3] = experiment: Immunofluorescent staining of ssDNA; conditions: 2 mM glutamate alone for 18 h
In short: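 HT22 cells on cover glass (5 × 10⁴ cells/well, 24 h) exposed to 2 mM L-glutamate in fresh medium for 18 h. Fixed in 4% paraformaldehyde (pH 7.4, 4 °C, 30 min), acetone-permeabilised, goat-serum blocked. Rabbit anti-ssDNA (1:200, 4 °C overnight), Alexa 594 secondary with DAPI. Confocal imaging; ssDNA-positive cells counted over total nuclei. At least three repeats, mean ± SD, ANOVA/Tukey-Kramer.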

AIF = AIF nuclear translocation by immunocytochemistry; conditions: HT22 cells, 2 mM glutamate alone for up to 18 h

- cell morphology (HT22 cells [2]): induced cell detachment and shrinkage
Structure (SMILES): N[C@@H](CCC(=O)O)C(=O)O [glutamate, L-glutamate]
- TUNEL-positive cells (HT22 cells [1]): up to 73%
- ssDNA-positive cells (HT22 cells [3]): 40%
- AIF localization (AIF): induced diffuse localization of AIF in both cytoplasm and nucleus

Reference: PMC8374356 (Biochemistry and Biophysics Reports, 2021)
